Screens from PubChem BioAssay.
ARFGAP1 inhibitor – inhibits rat ARF GTPase activating protein 1; Q62848; Arfgap1-stimulated ARF1 GTP hydrolysis, GDP FP detection; inhibition, % at 16.5 µM; actives 0.26% (n = 360,000);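 active = inhibition above a per-plate limit, mean inhibition of low control wells plus 3 SD, cut at about 25% in these data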
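Material: truncated rat Arfgap1 GAP domain; Incubation: compound-enzyme preincubation 20 min, reaction 120 min, detection 60 min, 25 °C; Read-out: percent inhibition of Arfgap1-stimulated GTP hydrolysis; Technique: FP, GDP Alexa 633 tracer displaced from anti-GDP antibody, 620/688 nm; Controls: No-Arfgap1 wells (100%) versus DMSO full-reaction wells (0%); Replication: single well per compound.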
GalR3 antagonist – blocks the human galanin receptor 3. O60755. HEK293 GalR3-CNG cAMP membrane potential fluorescence; galR3 body fused to GalR1 C-terminus. inhibition, % at 3 µM. actives 0.44% (n = 360,000). AID 651719;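 active = inhibition above the screen-wide average plus 3 SD, cut at about 13% in these data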;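 note: forskolin and galanin both at EC90 stimulate the cells; cAMP rise reported by CNG channel membrane potential dye signal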
Rin1 Abl inh – blocks binding of human Rin1 to Abl. P00519+Q13671. TR-FRET Rin1/Abl binding, biochemical. inhibition, % at 7.35 µM. actives 0.4% (n = 360,000); in the data active = inhibition above about 5%, passing the limit was not always enough
Target sequence (P00519 whole entry, looked up): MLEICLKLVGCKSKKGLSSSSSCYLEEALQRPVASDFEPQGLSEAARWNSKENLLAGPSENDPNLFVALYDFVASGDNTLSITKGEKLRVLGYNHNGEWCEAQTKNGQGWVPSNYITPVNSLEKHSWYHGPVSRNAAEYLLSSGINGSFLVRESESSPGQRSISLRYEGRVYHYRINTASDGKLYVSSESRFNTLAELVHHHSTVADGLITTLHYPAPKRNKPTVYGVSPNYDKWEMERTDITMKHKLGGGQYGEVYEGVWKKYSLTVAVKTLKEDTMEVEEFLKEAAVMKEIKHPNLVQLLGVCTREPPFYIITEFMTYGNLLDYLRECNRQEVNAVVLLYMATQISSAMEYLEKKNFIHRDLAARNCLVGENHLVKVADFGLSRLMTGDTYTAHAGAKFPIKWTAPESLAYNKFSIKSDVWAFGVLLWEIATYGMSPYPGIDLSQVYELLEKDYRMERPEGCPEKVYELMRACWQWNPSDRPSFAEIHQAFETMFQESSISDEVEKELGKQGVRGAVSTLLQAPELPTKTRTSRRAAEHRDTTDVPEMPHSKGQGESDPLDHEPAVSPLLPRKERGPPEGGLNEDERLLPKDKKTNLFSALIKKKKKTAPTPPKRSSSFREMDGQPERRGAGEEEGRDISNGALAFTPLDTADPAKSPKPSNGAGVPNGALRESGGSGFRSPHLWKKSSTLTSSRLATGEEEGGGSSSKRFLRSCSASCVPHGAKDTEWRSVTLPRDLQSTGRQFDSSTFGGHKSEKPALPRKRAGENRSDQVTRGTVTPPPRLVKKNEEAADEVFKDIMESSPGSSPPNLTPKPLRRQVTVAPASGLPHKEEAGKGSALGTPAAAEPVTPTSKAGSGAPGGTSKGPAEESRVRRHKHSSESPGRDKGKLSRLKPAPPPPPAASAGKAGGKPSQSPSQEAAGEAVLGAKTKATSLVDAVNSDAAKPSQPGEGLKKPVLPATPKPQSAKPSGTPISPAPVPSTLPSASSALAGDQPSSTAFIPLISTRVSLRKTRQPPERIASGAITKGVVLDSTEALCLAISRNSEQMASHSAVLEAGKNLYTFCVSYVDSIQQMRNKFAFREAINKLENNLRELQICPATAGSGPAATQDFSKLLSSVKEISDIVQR
Target sequence (Q13671 whole entry, looked up): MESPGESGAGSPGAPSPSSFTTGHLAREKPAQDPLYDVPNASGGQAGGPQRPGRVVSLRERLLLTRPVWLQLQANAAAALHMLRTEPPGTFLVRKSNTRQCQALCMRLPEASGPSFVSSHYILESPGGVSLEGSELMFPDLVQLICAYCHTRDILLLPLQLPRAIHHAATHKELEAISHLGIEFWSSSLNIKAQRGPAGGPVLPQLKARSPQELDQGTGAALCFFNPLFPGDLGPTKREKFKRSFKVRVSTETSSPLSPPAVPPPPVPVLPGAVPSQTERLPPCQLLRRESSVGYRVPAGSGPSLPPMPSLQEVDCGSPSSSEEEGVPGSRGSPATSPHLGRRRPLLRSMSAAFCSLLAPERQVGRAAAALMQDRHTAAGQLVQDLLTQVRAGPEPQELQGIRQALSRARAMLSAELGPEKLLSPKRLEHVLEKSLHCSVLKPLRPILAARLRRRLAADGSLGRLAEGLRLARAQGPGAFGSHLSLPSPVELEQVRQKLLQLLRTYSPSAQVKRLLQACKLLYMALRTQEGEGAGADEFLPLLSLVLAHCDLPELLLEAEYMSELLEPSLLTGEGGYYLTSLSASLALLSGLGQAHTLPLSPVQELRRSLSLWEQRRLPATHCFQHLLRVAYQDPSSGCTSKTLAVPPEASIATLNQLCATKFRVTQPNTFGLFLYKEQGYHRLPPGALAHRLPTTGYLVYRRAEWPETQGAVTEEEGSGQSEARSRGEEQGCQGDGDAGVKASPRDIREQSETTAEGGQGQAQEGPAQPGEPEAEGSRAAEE
ASAP1 inh – ASAP1 ArfGAP inhibition | inhibition, % at 16.5 µM | Q9ULH1 | actives 0.19% (n = 360,000) | ASAP1-stimulated ARF1 GTP hydrolysis, GDP FP detection | AID 624377; in the data active = inhibition above about 25%
ARFGAP1 inh conf – confirmation of rat ARFGAP1 inhibitors. shares compounds with ARFGAP1 inhibitor. ARFGAP1-stimulated ARF1 GTP hydrolysis, GDP tracer FP. inhibition, % at 16.5 µM. actives 30% (n = 890). AID 651608;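 active = average inhibition over triplicates above the hit cutoff set in the earlier primary screen, cut at about 25% in these data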
Of the large screens only hits and unclear results are named; the others gave an inactive call (follow-up assays come after a bar, where shown); ! = a repeat was not active. Most compounds without a hit are left out; they make up all but 1.2% or so of the library.

Cc1ccc2nc(N3C(=O)C(O)=C(C(=O)c4ccc(C)o4)C3c3cccc(O)c3)sc2c1 (stereo not given)	ARFGAP1 inhibitor 34 | ARFGAP1 inh conf 52
O=C(NC(Nc1nc2ccc([N+](=O)[O-])cc2s1)(C(F)(F)F)C(F)(F)F)c1ccccc1Cl	none
COc1ccccc1CNc1ccc2c(c1)OC[C@H](CC(C)C)NS2(=O)=O	none (no result: Rin1 Abl inh)
COC(=O)N1C[C@H](OC(=O)c2ccc(-c3ccccc3)cc2)[C@H]2C[C@@H]1c1ccccc1O2	none (no result: Rin1 Abl inh)
COc1cccc(Nc2nc(-c3sc(NC(=O)c4ccccc4)nc3C)cs2)c1	ARFGAP1 inhibitor 26 | ARFGAP1 inh conf inactive
CC(=O)C1=CCN(C)CC1	none (no result: Rin1 Abl inh)
COC(=O)COc1ccc(-c2ccc(F)cc2)cc1C=O	none
Cc1ccccc1-n1c(=O)cc(N2CCc3ccccc32)[nH]c1=O	ARFGAP1 inhibitor 25 | ARFGAP1 inh conf inactive
COc1ccc(-c2nc(CS(=O)(=O)CC(=O)Nc3cccc(C(C)=O)c3)c(C)o2)cc1	ARFGAP1 inhibitor 27 | ARFGAP1 inh conf inactive
COc1cccc(-c2csc(N3CCN(C(=O)Nc4ccc(Cl)cc4)CC3)n2)c1	ARFGAP1 inhibitor 28 | ARFGAP1 inh conf inactive
C[n+]1c2cc(N)ccc2cc2ccc(N)cc21	ARFGAP1 inhibitor 25! | ARFGAP1 inh conf inactive
COc1ccc(CCNc2ccc([N+](=O)[O-])cn2)cc1	none
Oc1ccc(CN2CCCCC2)c2cccnc12	none
Cc1nn(C)c(Cl)c1/C=N/OC(=O)c1ccccc1	ARFGAP1 inhibitor 32 | ARFGAP1 inh conf inactive
COC(=O)c1cc2c(c3c4cc(OC)ccc4n(S(=O)(=O)c4ccc(OC)cc4)c13)C(=O)N(Cc1ccco1)C2	none (no result: Rin1 Abl inh)
O=C(CSc1nc2c(c(=O)n1-c1ccc(Br)cc1)SCC2)NCc1ccco1	ARFGAP1 inhibitor 29 | ARFGAP1 inh conf inactive
CC1=N/C(=C\c2ccc([N+](=O)[O-])cc2)C(=O)N1c1ccc(C)c(Cl)c1	none (no result: Rin1 Abl inh)
CC1=C(C(=O)NCc2ccc(Cl)cc2)C2(CCC(C)CC2)OC1=O (stereo not given)	none
O=C(NNC(=S)NC1CCCCC1)c1sc2ccccc2c1Cl	ARFGAP1 inhibitor 25 | ARFGAP1 inh conf 60
O=C(CCCNC(=O)/C(=C/c1ccccc1F)NC(=O)c1ccccc1)OCc1ccccc1	ARFGAP1 inhibitor 27 | ARFGAP1 inh conf inactive
CCCc1ccc(Oc2cn[nH]c2-c2ccc(O)cc2O)cc1	ARFGAP1 inhibitor 30 | ARFGAP1 inh conf inactive
COc1ccc(C(=O)/C=C/Sc2nc3ccccc3o2)cc1	none
C[C@@H]1CCCCO[C@H](CN(C)Cc2ccc(C(=O)O)cc2)[C@H](C)CN([C@@H](C)CO)C(=O)c2cc(NC(=O)Nc3ccc(C(F)(F)F)cc3)ccc2O1	ARFGAP1 inhibitor 25 | ARFGAP1 inh conf inactive
CC1(C)OC2CC3C4CC=C5CC(O)CCC5(C)C4CCC3(C)C2(C(=O)CO)O1 (stereo not given)	none
COC(=O)C1=C(C)N(C)C(=NCc2ccc3c(c2)OCO3)NC1c1ccc(C(F)(F)F)cc1 (stereo not given)	none (no result: Rin1 Abl inh)
COc1ccc2c(c1OC)C(=O)OC2CC(=O)c1ccc(O)cc1 (stereo not given)	none
CCOC(=O)C1=C[C@@H](C(C)C)N(S(=O)(=O)c2ccc(C)cc2)[C@H]1c1ccc(C(F)(F)F)cc1	none
CC(C)(C)OC(=O)N1CCC[C@@H]1C(=O)N1CCC[C@@H]1C(=O)NCc1ccccc1	none (no result: Rin1 Abl inh)
Cc1ccc(C(=O)Nc2ccc3c(c2)C(=O)NC3=O)cc1	ARFGAP1 inhibitor 25 | ARFGAP1 inh conf inactive
COc1ccccc1CCC(=O)N(Cc1ccccc1)c1c(N)n(Cc2ccccc2)c(=O)[nH]c1=O	none
Cc1cc(N2CCN(C(=O)OC(C)(C)C)C[C@H]2C)ccc1N1CCS(=O)(=O)CC1	none (no result: Rin1 Abl inh)
C[C@H](CO)N1C[C@H](C)[C@@H](CN(C)C(=O)Nc2ccc(C(F)(F)F)cc2)Oc2ccc(NC(=O)Nc3ccccc3)cc2C1=O	ARFGAP1 inhibitor 30 | ARFGAP1 inh conf inactive
Cc1ccc(C2N(c3ccccc3)C(=O)N3CCCN23)cc1 (stereo not given)	none
COC(=O)c1cc2c(c3c4cc(F)ccc4n(S(=O)(=O)c4cccc(C)c4)c13)C(=O)N(Cc1ccccc1OC)C2	none (no result: Rin1 Abl inh)
